Experiment [1] has as its target thrombin (Homo sapiens, UniProt P00734). Kind of experiment: Inhibition of thrombin, chromogenic substrate hydrolysis assay. It is filed as biochemical. Put shortly: (§1)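 Thrombin at about 6 nM with Spectrozyme TH at 50 μM (in-well), in pH 7.4 Tris-HCl buffer with NaCl, CaCl2, PEG8000 and Tween80. Substrate level was set from its KM. Residual activity was measured across several test compound concentrations, and a logistic fit of concentration-dependent inhibition gave IC50, efficacy and Hill slope.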

For experiment [2], the system named is thrombin. The description is as above. It is filed as biochemical, human. To be noted: ratio of IC50 values. Put shortly:
as §1

Experiment [3] has as its target FXa (Homo sapiens, UniProt P00742, DEL180-234). The experiment in a line: Inhibition of FXa, chromogenic substrate hydrolysis assay. Format: biochemical. Put shortly: (§2)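 In-well FXa was about 1.09 nM with Spectrozyme FXa at 125 μM (from KM), in pH 7.4 Tris-HCl containing NaCl, 2.5 mM CaCl2, 0.1% PEG8000 and 0.02% Tween80. Several test compound concentrations were used; residual activity was fitted with a logistic equation for IC50 where inhibition was concentration-dependent.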

For experiment [4], the system named is FXa. The experiment is described as above. Format: biochemical, human. Particulars: ratio of IC50 values. Put shortly: as §2
For experiment [5], the target named is FXIa (Homo sapiens, UniProt P03951). Kind of experiment: Inhibition of FXIa, chromogenic substrate hydrolysis assay. It is filed as biochemical. Put shortly: (§3)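 Human FXIa activity was measured with chromogenic substrate S-2366 in pH 7.4 Tris-HCl with NaCl, 2.5 mM CaCl2, 0.1% PEG8000 and 0.02% Tween80. Residual activity was measured at several test compound concentrations, and a logistic fit gave IC50, efficacy and Hill slope.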

Experiment [6] concerns FXIa. The description is as above. Format: biochemical, human. To be noted: ratio of IC50 values. Put shortly:
as §3

The target of experiment [7] is FIXa (Homo sapiens, UniProt P00740, DEL192-226). Kind of experiment: Inhibition of FIXa, chromogenic substrate hydrolysis assay. Format: biochemical. Put shortly:
(§4)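 FIXa assay: about 89 nM enzyme and 850 μM Spectrozyme FIXa (in-well, level set from KM), in pH 7.4 Tris-HCl with NaCl, CaCl2, PEG8000 and Tween80. Residual activity was measured at several test compound concentrations and fitted with a logistic equation for IC50 where inhibition was concentration-dependent.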

Experiment [8] concerns FIXa. The description is as above. Particulars: ratio of IC50 values. Format: biochemical, human. Put shortly:
as §4

The subject of the next experiment is FVIIa/tissue factor. The experiment in a line: Inhibition of FVIIa/tissue factor, chromogenic substrate hydrolysis assay. Format: biochemical, human. To be noted: ratio of IC50 values. Put shortly:
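FVIIa/tissue factor: enzyme about 8 nM with Spectrozyme VIIa at 1000 μM in-well, chosen from KM. Buffer was pH 7.4 Tris-HCl with NaCl, 2.5 mM CaCl2, 0.1% PEG8000 and 0.02% Tween80. Residual chromogenic activity was measured at several test compound concentrations, and a logistic fit gave IC50 where inhibition was concentration-dependent.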

For another experiment, the target named is T1, bovine trypsin (Bos taurus, UniProt P00760).
T1 sequence (P00760 24-246): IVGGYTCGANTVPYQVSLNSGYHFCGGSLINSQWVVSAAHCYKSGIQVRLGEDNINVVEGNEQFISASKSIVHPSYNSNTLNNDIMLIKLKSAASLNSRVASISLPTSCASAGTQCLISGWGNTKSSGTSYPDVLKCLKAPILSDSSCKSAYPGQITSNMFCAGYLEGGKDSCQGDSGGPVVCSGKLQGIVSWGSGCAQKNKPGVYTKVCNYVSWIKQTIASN
Kind of experiment: Inhibition of trypsin, chromogenic substrate hydrolysis assay. It is filed as biochemical. Put shortly:
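Bovine trypsin at 500 ng/mL with S-2222 at 650 μM in-well (substrate level from KM), in pH 7.4 Tris-HCl containing NaCl, CaCl2, PEG8000 and Tween80. Residual activity was measured at several test compound concentrations, with logistic fitting for IC50 where inhibition was concentration-dependent.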

In experiment [9] the target is bovine α-chymotrypsin (Bos taurus, UniProt P00766, DEL14-15/DEL147-148). Kind of experiment: Inhibition of chymotrypsin, chromogenic substrate hydrolysis assay. Format: biochemical. Put shortly: (§5)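 Bovine α-chymotrypsin at 500 ng/mL with N-succinyl-Ala-Ala-Pro-Phe-p-nitroanilide at 910 μM in-well (from KM), in pH 7.4 Tris-HCl with NaCl, CaCl2, PEG8000 and Tween80. Residual activity was measured over several test compound concentrations, with logistic fitting for IC50 where inhibition was concentration-dependent.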

Experiment [10] concerns bovine α-chymotrypsin. The experiment is described as above. It is filed as biochemical. To be noted: ratio of IC50 values. Put shortly:
as §5

Another experiment deals with T2, human FXIIa (Homo sapiens, UniProt P00748).
T2 sequence (P00748 20-615): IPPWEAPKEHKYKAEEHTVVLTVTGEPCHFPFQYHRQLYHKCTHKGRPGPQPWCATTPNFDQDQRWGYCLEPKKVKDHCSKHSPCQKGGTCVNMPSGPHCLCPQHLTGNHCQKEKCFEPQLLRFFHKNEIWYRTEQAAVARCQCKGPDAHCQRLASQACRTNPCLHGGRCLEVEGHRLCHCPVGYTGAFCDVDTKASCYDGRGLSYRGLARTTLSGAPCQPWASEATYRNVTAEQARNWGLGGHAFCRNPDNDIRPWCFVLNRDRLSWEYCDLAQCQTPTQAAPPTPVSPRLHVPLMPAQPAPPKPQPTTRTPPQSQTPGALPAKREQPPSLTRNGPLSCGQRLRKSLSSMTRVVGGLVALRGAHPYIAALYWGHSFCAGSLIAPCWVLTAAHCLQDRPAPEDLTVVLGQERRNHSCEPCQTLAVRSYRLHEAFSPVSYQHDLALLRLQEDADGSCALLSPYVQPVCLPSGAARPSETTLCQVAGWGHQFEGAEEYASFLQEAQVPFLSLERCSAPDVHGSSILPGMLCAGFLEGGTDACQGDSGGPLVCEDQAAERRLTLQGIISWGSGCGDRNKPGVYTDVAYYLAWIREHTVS
The experiment in a line: Inhibition of FXIIa-mediated activation of FXI to FXIa. Format: biochemical. Put shortly: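 Zymogen FXI (4 μM as added), human FXIIa (200 nM as added) and test compound (1000–0.32 μM as added) were combined in Tris-HCl pH 7.4 at 37 °C. After 5 min, S-2366 (stock 6.9 mM) was added. The FXIa generated was measured as the initial A405 rate. A logistic fit of relative residual activity gave IC50 and efficacy.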

The test system of the next experiment is human plasma. The experiment in a line: Prothrombin time. Format: biochemical. To be noted: normal human plasma; highest concentration tested about 980 μM. Put shortly:
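Thromboplastin-D was reconstituted in distilled water and warmed to 37 °C. Citrated pooled normal human plasma was incubated with test compound (solutions of 0–983 μM as added) for 30 s at 37 °C. Clotting was started by adding the prewarmed thromboplastin-D and the clotting time was read on a fibrometer. The concentration giving a 1.5-fold increase in PT was derived. Values are means of three experiments.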

A value given as a limit tells only on which side of the number the result lay.

The term IC50 denotes the concentration at which inhibition is half-maximal.

Sequence of FXIa (Homo sapiens, UniProt P03951) (P03951 19-625): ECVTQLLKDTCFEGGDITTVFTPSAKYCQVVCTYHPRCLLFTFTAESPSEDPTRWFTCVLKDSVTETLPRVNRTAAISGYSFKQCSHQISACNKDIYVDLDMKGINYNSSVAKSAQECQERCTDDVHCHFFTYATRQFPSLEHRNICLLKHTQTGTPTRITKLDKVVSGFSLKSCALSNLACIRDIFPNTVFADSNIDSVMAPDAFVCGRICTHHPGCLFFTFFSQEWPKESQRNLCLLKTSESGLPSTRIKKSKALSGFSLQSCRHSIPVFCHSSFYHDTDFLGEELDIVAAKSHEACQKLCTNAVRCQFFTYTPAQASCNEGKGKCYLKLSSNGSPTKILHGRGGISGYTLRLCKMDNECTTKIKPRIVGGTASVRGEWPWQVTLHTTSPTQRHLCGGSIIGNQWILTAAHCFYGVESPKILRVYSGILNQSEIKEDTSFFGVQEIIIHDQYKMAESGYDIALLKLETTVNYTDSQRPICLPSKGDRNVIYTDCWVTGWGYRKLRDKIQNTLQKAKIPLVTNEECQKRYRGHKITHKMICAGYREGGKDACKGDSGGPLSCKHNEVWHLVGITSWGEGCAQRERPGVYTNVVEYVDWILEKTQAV

Take `COC(=O)c1nc(N)n(C(=O)c2ccc(C(C)(C)C)cc2)n1` [Inhibitor 1, Methyl 5-amino-1-(4-(tert-butyl)benzoyl)-1H-1,2,4-triazole-3-carboxylate]: the IC50 at thrombin [1] is 235 ± 52.5 µM; against FXa [3], over 577 µM; on FXIa [5], 16.8 ± 6.7 µM; at FIXa [7], over 1000 µM; against bovine trypsin, over 1000 µM; against bovine α-chymotrypsin [9], over 1000 µM. This molecule gave an IC50 on human FXIIa of about 2 µM. Moreover, the entries for the “DeltaY (efficacy of inhibition)” value on thrombin [1] (Thrombin) and at FXIa [5] (FXIa) were 106 ± 7% and 32 ± 11%, respectively. For the same molecule, the “HS (Hill slope)” value on thrombin [1] (Thrombin) is 0.4 ± 0.1; on FXIa [5] (FXIa), 1.9 ± 2.8. In addition, in the experiment on thrombin [2], the “selectivity index to human FXIIa over thrombin” value is recorded as 2137 fold. In addition, the “selectivity to FXIIa over FXa” value in the experiment with FXa [4] was “at least 4545 fold”. Moreover, the “selectivity index to human FXIIa over FXIa” value with FXIa [6] turned out to be 153 fold. For the same molecule, the “selectivity to FXIIa over FIXa” value in the experiment with FIXa [8] is given as “at least 4545 fold”. The “selectivity to FXIIa over FVIIa/TF” value in the experiment with FVIIa/tissue factor is reported as “at least 4545 fold”. Also, the “selectivity to FXIIa over trypsin” value at bovine trypsin (ratio of IC50 values) is reported as “at least 4545 fold”. Besides, the “selectivity to FXIIa over α-chymotrypsin” value in the experiment with bovine α-chymotrypsin [10] is reported as “at least 4545 fold”. In addition, at human FXIIa (residual FXIa activity by S-2366, pH 7.4, 37 °C), the “efficacy of FXIIa inhibition using the macromolecule substrate FXI” value was ~ 41%. In the experiment with human plasma, the “PT (EC×1.5), concentration required to increase PT by 1.5-fold” value is on record as “not significantly affected”.
